Structures can show the parent of a compound that is named as a salt. Marks after values point to notes of the source that are not given here.
How the values were obtained:
[1] = molecular target: GluN1/GluN2B NMDA receptor (Rattus norvegicus, UniProt P35439+Q00960); test: Two-electrode voltage-clamp recordings, Xenopus oocytes expressing GluN1/GluN2B; format: cell-based
In short: (§1)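 Xenopus oocytes were injected with rat GluN1-1a and GluN2A, 2B, 2C or 2D cRNA at a 1:2 ratio. Two-electrode voltage clamp was run 2–6 days later at room temperature and −40 mV. Bath was 90 NaCl, 1 KCl, 10 HEPES, 0.5 BaCl2, 0.01 EDTA (mM), pH 7.4. Currents were evoked by 1 μM glutamate plus 100 μM glycine, with test compound gravity-perfused. Hill fits gave IC50 per oocyte (5–6 oocytes). Ki was derived by Cheng-Prusoff using earlier glutamate EC50 values.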

GluK3 = GluK3 (Rattus norvegicus, UniProt P42264); test: Radioligand binding at recombinant homomeric GluK3; details: for GluK3 % specific binding (Table 5): mean ± SD, ligand concentration not given
In short: (§2)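 Membranes from sf9 cells expressing rat homomeric GluK1, GluK2 or GluK3 were incubated in 50 mM Tris-HCl, pH 7.1, for 2 h at 4 °C. Radioligand was [3H]-(S)-NF608 for GluK1 and [3H]kainic acid for GluK2 and GluK3. Samples were filtered on GF/B, washed twice with ice-cold buffer, dried for 1 h at 70 °C and counted by scintillation. Ki came from 12–16-point triplicate curves. Single-point % specific binding is mean ± SD of three experiments, at 10 μM test compound where stated.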

native KA receptors = test: Radioligand binding at native KA receptors; details: rat synaptosomes, [3H]KA
In short: (§3)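 Rat cortical synaptosomal membranes were labelled with 5 nM [3H]AMPA (AMPA), 5 nM [3H]KA (KA) or [3H]CGP39653 (NMDA). Test compound was run at 12–16 concentrations in triplicate, with three to six independent experiments. Cpm were fitted by nonlinear regression. Values are reported as pIC50 for AMPA and KA and as pKi for NMDA, each as mean with SEM.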

native AMPA receptors = test: Radioligand binding at native AMPA receptors; details: rat synaptosomes, [3H]AMPA; for IC50: read-out: AMPA IC50, native iGluRs (synaptosomes)
In short: as §3

GluK2 = GluK2 (Rattus norvegicus, UniProt P42260); test: Radioligand binding at recombinant homomeric GluK2; details: for GluK2 % specific binding (Table 5): mean ± SD, ligand concentration not given
In short: as §2

native NMDA receptors = test: Radioligand binding at native NMDA receptors; set-up: species or system rat; details: for NMDA pKi with SEM (in brackets) / Ki: rat synaptosomes, [3H]CGP-39653; for Ki: read-out: NMDA Ki, native iGluRs (synaptosomes); for increase in affinity for native NMDA receptors: compared to 4a; for selectivity/preference for NMDA receptors over AMPA and KA receptors: native receptors
In short: as §3

[2] = molecular target: GluN1/GluN2A NMDA receptor (Rattus norvegicus, UniProt P35439+Q00959); test: Two-electrode voltage-clamp recordings, Xenopus oocytes expressing GluN1/GluN2A; format: cell-based
In short: as §1

[3] = molecular target: GluN1/GluN2A NMDA receptor (Rattus norvegicus, UniProt Q00959); test: as above; format: cell-based; details: two-electrode voltage-clamp
In short: as §1

GluK1 = GluK1 (Rattus norvegicus, UniProt P22756); test: Radioligand binding at recombinant homomeric GluK1; details: for GluK1 % specific binding (Table 5): [3H]NF608, mean ± SD, ligand concentration not given
In short: as §2

[4] = molecular target: GluN1/GluN2D NMDA receptor (Rattus norvegicus, UniProt P35439+Q62645); test: Two-electrode voltage-clamp recordings, Xenopus oocytes expressing GluN1/GluN2D; format: cell-based
In short: as §1

[5] = molecular target: GluN1/GluN2C NMDA receptor (Rattus norvegicus, UniProt P35439+Q00961); test: Two-electrode voltage-clamp recordings, Xenopus oocytes expressing GluN1/GluN2C; format: cell-based
In short: as §1

GluA1 = GluA1 (Rattus norvegicus, UniProt P19490); test: Radioligand binding at recombinant homomeric GluA1
In short: (§4)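 Membranes from sf9 cells expressing rat homomeric GluA1 or GluA2 were incubated with [3H]-(S)-AMPA and test compound for 2 h at 4 °C. Buffer was 50 mM Tris-HCl, 0.1 M KSCN, 2.5 mM CaCl2, pH 7.2. Samples were filtered on GF/C, washed twice with ice-cold buffer and counted by scintillation. Competition curves used 12–16 concentrations in triplicate. Ki came from a one-site fit and nH from a four-parameter logistic fit.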

GluA2 = GluA2 (Rattus norvegicus, UniProt P19491); test: Radioligand binding at recombinant homomeric GluA2
In short: as §4

[6] = 10 μM ligand concentration, [3H]KA, mean ± SD (Tables 2, 4)

Sequence of GluK2 (P42260 32-908): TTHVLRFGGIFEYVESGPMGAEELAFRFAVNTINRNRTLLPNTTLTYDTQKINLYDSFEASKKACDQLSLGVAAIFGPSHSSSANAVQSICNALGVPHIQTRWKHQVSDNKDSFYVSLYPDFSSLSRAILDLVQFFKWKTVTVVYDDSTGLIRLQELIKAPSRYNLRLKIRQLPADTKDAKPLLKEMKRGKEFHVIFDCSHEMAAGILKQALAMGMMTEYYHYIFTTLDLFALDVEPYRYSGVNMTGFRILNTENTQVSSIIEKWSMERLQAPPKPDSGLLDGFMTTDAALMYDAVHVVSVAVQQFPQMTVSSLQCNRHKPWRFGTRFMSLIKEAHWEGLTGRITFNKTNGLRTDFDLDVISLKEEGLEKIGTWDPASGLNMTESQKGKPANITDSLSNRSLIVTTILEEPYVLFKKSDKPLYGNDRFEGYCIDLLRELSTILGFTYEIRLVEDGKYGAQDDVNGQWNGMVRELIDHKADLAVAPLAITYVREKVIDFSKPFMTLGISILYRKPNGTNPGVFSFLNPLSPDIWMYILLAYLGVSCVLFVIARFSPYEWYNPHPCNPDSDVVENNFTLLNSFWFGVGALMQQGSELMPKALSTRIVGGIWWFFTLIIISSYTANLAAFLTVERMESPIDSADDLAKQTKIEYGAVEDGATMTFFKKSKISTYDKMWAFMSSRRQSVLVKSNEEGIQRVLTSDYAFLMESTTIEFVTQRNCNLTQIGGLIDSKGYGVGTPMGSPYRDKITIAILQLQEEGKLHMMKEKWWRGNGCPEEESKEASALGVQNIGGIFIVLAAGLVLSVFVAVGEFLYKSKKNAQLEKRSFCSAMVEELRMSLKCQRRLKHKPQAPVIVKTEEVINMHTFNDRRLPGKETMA
Sequence of GluA2 (P19491 22-883): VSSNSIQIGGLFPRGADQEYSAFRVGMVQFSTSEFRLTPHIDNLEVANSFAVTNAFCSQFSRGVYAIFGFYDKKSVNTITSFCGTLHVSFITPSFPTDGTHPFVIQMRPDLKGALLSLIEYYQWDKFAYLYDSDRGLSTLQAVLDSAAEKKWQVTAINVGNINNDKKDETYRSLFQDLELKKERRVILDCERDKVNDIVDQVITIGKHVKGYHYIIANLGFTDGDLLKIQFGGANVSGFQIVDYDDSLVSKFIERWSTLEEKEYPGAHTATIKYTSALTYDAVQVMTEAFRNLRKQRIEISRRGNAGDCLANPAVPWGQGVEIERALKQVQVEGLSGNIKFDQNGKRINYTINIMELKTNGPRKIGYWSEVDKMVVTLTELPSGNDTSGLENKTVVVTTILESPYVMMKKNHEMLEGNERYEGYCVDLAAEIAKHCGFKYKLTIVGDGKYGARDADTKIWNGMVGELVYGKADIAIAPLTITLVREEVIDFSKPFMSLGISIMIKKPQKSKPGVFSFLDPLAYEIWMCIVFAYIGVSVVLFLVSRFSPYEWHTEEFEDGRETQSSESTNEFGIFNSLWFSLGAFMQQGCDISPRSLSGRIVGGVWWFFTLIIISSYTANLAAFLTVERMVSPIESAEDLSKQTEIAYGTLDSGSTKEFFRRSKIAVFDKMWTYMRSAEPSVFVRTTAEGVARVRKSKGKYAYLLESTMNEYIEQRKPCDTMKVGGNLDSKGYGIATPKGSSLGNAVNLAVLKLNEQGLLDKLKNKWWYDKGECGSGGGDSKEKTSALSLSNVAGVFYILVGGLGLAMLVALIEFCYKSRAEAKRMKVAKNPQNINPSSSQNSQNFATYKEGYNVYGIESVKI
Sequence of GluK1 (P22756 31-920 isoform P22756-4 limits assumed): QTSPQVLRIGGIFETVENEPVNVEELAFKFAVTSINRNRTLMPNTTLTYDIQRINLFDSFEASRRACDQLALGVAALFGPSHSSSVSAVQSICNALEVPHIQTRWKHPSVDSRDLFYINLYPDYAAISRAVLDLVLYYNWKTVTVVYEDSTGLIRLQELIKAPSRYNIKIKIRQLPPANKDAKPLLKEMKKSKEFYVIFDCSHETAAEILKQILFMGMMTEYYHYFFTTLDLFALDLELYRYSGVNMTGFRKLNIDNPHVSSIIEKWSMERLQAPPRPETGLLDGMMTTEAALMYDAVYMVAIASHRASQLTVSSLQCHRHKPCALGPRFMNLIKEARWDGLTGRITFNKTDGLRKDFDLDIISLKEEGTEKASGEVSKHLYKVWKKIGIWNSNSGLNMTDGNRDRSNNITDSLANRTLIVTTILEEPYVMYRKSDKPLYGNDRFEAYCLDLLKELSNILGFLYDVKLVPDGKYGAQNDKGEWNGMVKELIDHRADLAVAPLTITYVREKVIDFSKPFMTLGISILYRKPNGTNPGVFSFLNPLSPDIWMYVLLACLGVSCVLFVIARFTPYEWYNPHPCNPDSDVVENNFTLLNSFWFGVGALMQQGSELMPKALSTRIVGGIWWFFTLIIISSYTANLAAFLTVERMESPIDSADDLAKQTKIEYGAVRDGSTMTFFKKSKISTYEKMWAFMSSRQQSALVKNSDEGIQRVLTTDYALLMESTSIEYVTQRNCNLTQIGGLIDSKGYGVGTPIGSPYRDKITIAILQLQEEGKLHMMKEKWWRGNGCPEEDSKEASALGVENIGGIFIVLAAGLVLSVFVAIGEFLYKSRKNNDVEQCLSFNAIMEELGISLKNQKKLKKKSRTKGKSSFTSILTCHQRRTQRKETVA
Sequence of GluN1/GluN2B NMDA receptor (Q00960 27-1482, other chains not shown): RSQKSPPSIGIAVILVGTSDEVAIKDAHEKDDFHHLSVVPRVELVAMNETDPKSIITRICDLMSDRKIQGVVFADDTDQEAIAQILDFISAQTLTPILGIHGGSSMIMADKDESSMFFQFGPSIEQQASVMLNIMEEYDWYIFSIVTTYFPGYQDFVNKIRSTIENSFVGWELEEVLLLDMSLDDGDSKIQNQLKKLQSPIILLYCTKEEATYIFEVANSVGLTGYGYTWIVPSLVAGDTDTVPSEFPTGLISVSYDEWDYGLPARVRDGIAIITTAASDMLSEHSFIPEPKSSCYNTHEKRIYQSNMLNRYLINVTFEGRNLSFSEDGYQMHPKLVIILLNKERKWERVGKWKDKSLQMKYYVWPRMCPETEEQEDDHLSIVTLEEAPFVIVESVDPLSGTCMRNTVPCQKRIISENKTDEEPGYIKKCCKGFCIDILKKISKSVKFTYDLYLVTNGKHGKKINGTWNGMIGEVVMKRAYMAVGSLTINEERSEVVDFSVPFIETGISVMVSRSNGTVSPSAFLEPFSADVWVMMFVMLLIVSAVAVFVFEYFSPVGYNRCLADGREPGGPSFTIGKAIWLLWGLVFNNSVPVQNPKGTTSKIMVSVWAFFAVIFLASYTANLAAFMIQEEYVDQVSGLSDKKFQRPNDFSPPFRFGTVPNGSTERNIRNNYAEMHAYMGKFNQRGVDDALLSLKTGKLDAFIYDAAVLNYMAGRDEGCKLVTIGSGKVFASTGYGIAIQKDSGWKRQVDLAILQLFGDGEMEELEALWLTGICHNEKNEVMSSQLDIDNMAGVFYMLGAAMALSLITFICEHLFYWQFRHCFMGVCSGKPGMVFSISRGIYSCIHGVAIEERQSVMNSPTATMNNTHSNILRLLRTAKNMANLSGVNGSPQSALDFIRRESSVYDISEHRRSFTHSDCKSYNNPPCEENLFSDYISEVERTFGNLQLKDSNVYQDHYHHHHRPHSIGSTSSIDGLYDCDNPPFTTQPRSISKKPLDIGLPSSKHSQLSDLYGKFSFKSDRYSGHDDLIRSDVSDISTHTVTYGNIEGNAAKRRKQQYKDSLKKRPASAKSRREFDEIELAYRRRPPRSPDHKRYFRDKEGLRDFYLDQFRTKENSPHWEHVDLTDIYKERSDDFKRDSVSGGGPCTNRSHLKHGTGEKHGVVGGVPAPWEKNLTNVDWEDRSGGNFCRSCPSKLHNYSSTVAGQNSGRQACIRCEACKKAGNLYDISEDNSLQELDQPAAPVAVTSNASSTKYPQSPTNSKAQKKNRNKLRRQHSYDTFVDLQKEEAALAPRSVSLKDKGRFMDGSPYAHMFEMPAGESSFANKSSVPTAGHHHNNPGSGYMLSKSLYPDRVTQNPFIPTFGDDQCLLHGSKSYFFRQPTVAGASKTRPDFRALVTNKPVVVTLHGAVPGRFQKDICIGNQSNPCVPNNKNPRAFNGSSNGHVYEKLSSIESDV
Sequence of GluK3 (P42264 32-919): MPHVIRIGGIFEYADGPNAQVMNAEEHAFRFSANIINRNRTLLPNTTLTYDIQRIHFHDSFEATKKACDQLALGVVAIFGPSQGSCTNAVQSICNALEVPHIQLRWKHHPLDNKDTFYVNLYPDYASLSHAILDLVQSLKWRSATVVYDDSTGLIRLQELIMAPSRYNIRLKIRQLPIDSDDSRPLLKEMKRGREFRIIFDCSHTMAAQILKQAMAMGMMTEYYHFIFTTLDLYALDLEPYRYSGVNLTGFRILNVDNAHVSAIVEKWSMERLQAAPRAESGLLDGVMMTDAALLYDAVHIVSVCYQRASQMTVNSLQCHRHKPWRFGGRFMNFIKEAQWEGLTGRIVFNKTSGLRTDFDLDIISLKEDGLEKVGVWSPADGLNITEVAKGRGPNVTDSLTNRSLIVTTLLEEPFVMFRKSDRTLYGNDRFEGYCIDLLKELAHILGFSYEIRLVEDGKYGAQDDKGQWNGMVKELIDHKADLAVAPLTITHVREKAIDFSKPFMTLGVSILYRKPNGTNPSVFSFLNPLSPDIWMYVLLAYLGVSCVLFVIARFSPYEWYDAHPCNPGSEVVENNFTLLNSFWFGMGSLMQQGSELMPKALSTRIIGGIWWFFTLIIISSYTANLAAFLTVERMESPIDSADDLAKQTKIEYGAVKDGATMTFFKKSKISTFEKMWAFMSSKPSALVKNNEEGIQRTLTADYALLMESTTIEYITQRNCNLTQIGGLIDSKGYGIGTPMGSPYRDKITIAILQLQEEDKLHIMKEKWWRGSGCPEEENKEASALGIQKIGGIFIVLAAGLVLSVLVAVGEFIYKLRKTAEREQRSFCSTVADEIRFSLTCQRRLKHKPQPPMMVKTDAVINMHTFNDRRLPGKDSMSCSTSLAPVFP

Row | Compound | IC50 [1] [µM] | Ki (GluK3) [µM] | KA IC50, native iGluRs (synaptosomes) (native KA receptors) [µM] | IC50 (native AMPA receptors) [µM] | Ki (GluK2) [µM] | NMDA pKi with SEM (in brackets) (native NMDA receptors) | Ki (native NMDA receptors) [µM] | IC50 [2] [nM] | Ki (GluK1) [µM] | IC50 [4] [µM] | IC50 [5] [µM] | KA pIC50 with SEM (in brackets) (native KA receptors) | AMPA pIC50 with SEM (in brackets) (native AMPA receptors) | Ki (GluA1) [µM] | Ki (GluA2) [µM] | also measured
1 | O=C(O)c1ccc([C@H]2CCN[C@@H]2C(=O)O)cc1C(=O)O [4h, 4-((2S,3R)-2-Carboxypyrrolidin-3-yl)phthalic acid tri sodium salt] | 4.24 ± 0.13 | > 100 | >100 | > 100 | > 100 | 5.88 ± 0.06 | 1.3 | 750 ± 30 | > 100 | 24.3 ± 1.46 | 5.17 ± 0.12 | – | – | – | – | selectivity for GluN1/2A over GluN1/2B and GluN1/2C [3]: 6 to 10 fold; selectivity for GluN1/2A over GluN1/2D [3]: 32 to 34 fold
2 | Cl.O=C(O)c1cc(C(=O)O)cc([C@H]2CCN[C@@H]2C(=O)O)c1 [5c, 5-((2S,3R)-2-Carboxypyrrolidin-3-yl)isophthalic acid hydrochloride] | 4.37 ± 0.17 | 15.7 ± 3.1 | 63 | 36 | > 100 | 6.32 ± 0.03 | 0.48 | 630 ± 10 | 12.5 ± 1.7 | 21.2 ± 0.37 | 6.27 ± 0.13 | 4.21 ± 0.05 | 4.45 ± 0.04 | – | – | increase in affinity for native NMDA receptors (native NMDA receptors): 9 fold; selectivity/preference for NMDA receptors over AMPA and KA receptors (native NMDA receptors): 75 fold; selectivity for GluN1/2A over GluN1/2B and GluN1/2C [3]: 6 to 10 fold; selectivity for GluN1/2A over GluN1/2D [3]: 32 to 34 fold
3 | Cl.O=C(O)c1cc(-c2cnn[nH]2)cc([C@H]2CCN[C@@H]2C(=O)O)c1 [5d, (2S,3R)-3-(3-Carboxy-5-(1H-1,2,3-triazol-5-yl)phenyl)pyrrolidine-2-carboxylic acid hydrochloride] | 3.51 ± 0.18 | 10 to 50 | 20 | 21 | > 100 | 6.08±0.05 | 0.83 | 1360 ± 60 | > 50 | 18.5 ± 1.54 | 7.28 ± 0.17 | 4.71±0.06 | 4.69 ±0.04 | – | – | increase in affinity for native NMDA receptors (native NMDA receptors): 7 fold; selectivity/preference for NMDA receptors over AMPA and KA receptors (native NMDA receptors): 24 fold
4 | Cl.O=C(O)c1cc(-c2ccccn2)cc([C@H]2CCN[C@@H]2C(=O)O)c1 [5e, (2S,3R)-3-(3-Carboxy-5-(pyridin-2-yl)phenyl)pyrrolidine-2-carboxylic acid hydrochloride] | – | 6.4 ± 0.41 | 20 | 40 | > 100 | 5.42±0.01 | 3.8 | – | 20 ± 1.8 | – | – | 4.71±0.05 | 4.40±0.05 | 19 | 55 | –
5 | Cl.O=C(O)c1cc(-c2cccnc2)cc([C@H]2CCN[C@@H]2C(=O)O)c1 [5f, (2S,3R)-3-(3-Carboxy-5-(pyridin-3-yl)phenyl)pyrrolidine-2-carboxylic acid hydrochloride] | – | 5.9 ± 0.62 | 23 | 29 | > 100 | 5.51±0.02 | 3.1 | – | 25 ± 1.2 | – | – | 4.65±0.03 | 4.57±0.13 | 15 | 40 | –
6 | Cl.O=C(O)c1cc(-c2ccncc2)cc([C@H]2CCN[C@@H]2C(=O)O)c1 [5g, (2S,3R)-3-(3-Carboxy-5-(pyridin-4-yl)phenyl)pyrrolidine-2-carboxylic acid hydrochloride] | – | 6.5 ± 0.92 | 25 | 27 | > 100 | 5.76±0.01 | 1.7 | – | 22 ± 2.3 | – | – | 4.61±0.05 | – | 12 | 33 | –
7 | Cl.O=C(O)c1cc(-c2cncnc2)cc([C@H]2CCN[C@@H]2C(=O)O)c1 [5h, (2S,3R)-3-(3-Carboxy-5-(pyrimidin-5-yl)phenyl)pyrrolidine-2-carboxylic acid hydrochloride] | – | 13 ± 0.17 | >100 | 59 | 100 | 4.98±0.01 | 10 | – | 100 | – | – | – | 4.30±0.13 | 22.7 | 82.9 | –
8 | Cl.O=C(O)c1cc(-c2cnc(O)nc2)cc([C@H]2CCN[C@@H]2C(=O)O)c1 [5i, (2S,3R)-3-(3-Carboxy-5-(2-hydroxypyrimidin-5-yl)phenyl)pyrrolidine-2-carboxylic acid hydrochloride] | – | 16 ± 0.98 | >100 | 13 | > 100 | 5.39±0.03 | 4.1 | – | 76 ± 1.8 | – | – | – | 4.92±0.13 | 10 | 56 | –
9 | Cl.O=C(O)c1cc([C@H]2CCN[C@@H]2C(=O)O)cc(C(=O)O)c1Cl [6b, 5-((2S,3R)-2-Carboxypyrrolidin-3-yl)-2-chloroisophthalic acid hydrochloride] | 0.75 ± 0.04 | > 50 | >100 | > 100 | ≥ 100 | 6.82 ± 0.08 | 0.16 | 200 ± 20 | ≥ 100 | 5.15 ± 0.23 | 1.33 ± 0.03 | – | – | – | – | Ki [2]: 200 nM
10 | O=C(O)c1cccc([C@H]2[C@H](CCO)CN[C@@H]2C(=O)O)c1 [9d, (2S,3R,4S)-3-(3-Carboxyphenyl)-4-(2-hydroxyethyl)pyrrolidine-2-carboxylic acid] | – | > 10 | 13 | 35 | > 100 | 4.22 ± 0.03 | 61 | – | > 10 | – | – | 4.89 ± 0.3 | 4.47 ± 0.007 | – | – | GluK3 % specific binding (Table 5) (GluK3; [3H]KA): 57 ± 2%; GluK2 % specific binding (Table 5) (GluK2; [3H]KA): 93 ± 7%; GluK1 % specific binding (Table 5) (GluK1): 60 ± 6%
11 | Cl.O=C(O)C[C@@H]1CN[C@H](C(=O)O)[C@H]1c1cccc(C(=O)O)c1 [9e, (2S,3R,4S)-4-(Carboxymethyl)-3-(3-carboxyphenyl)pyrrolidine-2-carboxylic acid hydrochloride] | – | > 100 | >100 | > 100 | > 100 | – | > 100 | – | > 100 | – | – | – | – | – | – | GluK3 % specific binding (Table 5) (GluK3; [3H]KA): 95 ± 3%; GluK2 % specific binding (Table 5) (GluK2; [3H]KA): 97 ± 7%; GluK1 % specific binding (Table 5) (GluK1): 93 ± 3%
12 | O=C(O)C(F)(F)F.O=C(O)c1ccc([C@H]2CCN[C@@H]2C(=O)O)cc1 [compound 7, (2S,3R)-3-(4-Carboxyphenyl)pyrrolidine-2-carboxylic acid trifluoro acetic acid] | 165 ± 14.1 | > 100 | >100 | > 100 | > 100 | – | 8.5 | 45000 ± 1500 | > 100 | 159 ± 8.7 | 193 ± 6.1 | – | – | – | – | –
13 | (2S,3R)-3-(4-Amino-3-carboxyphenyl)pyrrolidine-2-carboxylic acid dihydrochloride [4g] | – | – | >100 | > 100 | – | – | > 100 | – | – | – | – | – | – | – | – | GluK3 % specific binding (GluK3; [6]): (64 ± 4)^d %; GluK2 % specific binding (GluK2; [6]): (77 ± 5)^d %; GluK1 % specific binding (GluK1; 10 μM ligand concentration, [3H]NF608, mean ± SD (Table 2)): (70 ± 16)^d %

From PMC7227796 (ACS chemical neuroscience, 2020)
